According to ChEMBL document CHEMBL4699492, “Discovery of Novel Pyrazolo[3,4-b] Pyridine Derivatives with Dual Activities of Vascular Remodeling Inhibition and Vasodilation for the Treatment of Pulmonary Arterial Hypertension” (J Med Chem, 2020):
≈ marks a conversion by molar mass, not a printed value. Calls of active or inactive are those of the source. The calls are words filed in the database; no cut-off is given here.

How the values were obtained:
[1] = Solubility of compound in water at pH 3.5; type: physicochemical; conditions: buffer
[2] = system: Rattus norvegicus; test: Inhibition of vascular remodeling activity in Sprague-Dawley rat model of hypoxia-induced pulmonary artery hypertension assessed as reduction in pulmonary artery medial thickness at 10 mg/kg, po administered daily for 2 weeks by H and E staining based digital microscopic analysis; type: functional, organism-based
Method in brief: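 Hypoxia model in male SD rats (10% O2, 4 weeks) with oral dosing at 10 mg/kg daily for 14 days in 0.5% CMC-Na. Paraffin-embedded lung tissue was cut into 5 µm sections and stained with H&E. Pulmonary artery medial thickness was quantified, n = 5/group.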

[3] = system: Rattus norvegicus; test: Inhibition of vascular remodeling activity in Sprague-Dawley rat model of hypoxia-induced pulmonary artery hypertension assessed as reduction in Smad2 phosphorylation in lungs at 10 mg/kg, po administered daily for 2 weeks by Western blot analysis; type: functional, organism-based
Method in brief: (§1)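 Hypoxic PAH model in male SD rats (160-200 g) kept at 10% O2 for 4 weeks. Oral dosing at 10 mg/kg daily for 14 days, suspended in 0.5% CMC-Na; control and hypoxia groups received vehicle only. Lungs homogenized in RIPA with protease and phosphatase inhibitors. 30 µg protein run on 10% SDS-PAGE, then PVDF blotting, with β-actin as loading reference. Three independent runs.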

[4] = system: Rattus norvegicus; test: In vivo inhibition of AMPK in Sprague-Dawley rat model of hypoxia-induced pulmonary artery hypertension assessed as reduction in ACC phosphorylation in lungs at 10 mg/kg, po administered daily for 2 weeks by Western blot analysis; type: functional, organism-based; method in brief: as §1
[5] = Antiproliferative activity against HLF1 cells assessed as reduction in TGFbeta-induced cell proliferation measured after 48 hrs by CCK8 assay; type: functional, cell-based; conditions: Homo sapiens, HLF1, 48 h
Method in brief: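 HPASMCs grown in high-glucose D-MEM with 20% FBS and HLF1 in D-MEM/F-12 (1:1) with 10% FBS. Cells stimulated with TGF-β (10 ng/mL) at 37 °C, 5% CO2, then exposed to a concentration range for 48 h. CCK-8 added for 4 h and absorbance read at 490 nm. IC50 derived from the curves.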

[6] = system: Pulmonary Artery Smooth Muscle Cells; test: Stimulation of sGC in HPASMC assessed as increase in intracellular cGMP level measured after 1 hr in presence of […] IBMX by cGMP-d2/europium cryptate reagent based HTRF assay; type: tissue-based; conditions: Homo sapiens, filed as activator
Method in brief: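 HPASMCs at 100 000 cells/mL in PBS with 1 mM IBMX and 0.2% BSA, with or without 10 µM ODQ. Exposed to a 6-point, 10-fold dilution series (top 200 µM, 2× stock) in triplicate for 1 h at room temperature. cGMP-d2 in lysis buffer and europium cryptate added, then 1 h at room temperature before HTRF reading. Three independent experiments averaged.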

[7] = target: AMP-activated protein kinase, AMPK (Homo sapiens) (UniProt P54646+O43741+P54619+Q9UGJ0+Q9Y478+Q13131+Q9UGI9); test: Inhibition of AMPK in hypoxia-induced HLF1 cells assessed as reduction in cell migration measured after 24 hrs by wound healing assay; type: cell-based; conditions: dose microM 5-10, time 24.0 hrs
Method in brief: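 Wound-healing assay. 5 × 10^4 cells were seeded per well and grown 24 h to near confluence. The monolayer was scratched with a pipette tip and washed with PBS. Cells were then kept in 1% FBS medium with TGF-β (10 ng/mL) or under hypoxia (1% O2, 5% CO2, 94% N2), alone or with compound. Migration ran 24 h at 37 °C, imaged at 0 and 24 h. Mean ± SD from three independent experiments.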

[8] = species: Homo sapiens; test: Inhibition of CaMKKbeta phosphorylated recombinant human AMPK alpha1/beta1/gamma1 using 1-biotin as substrate incubated for 60 mins by HTRF assay; conditions: time 1.0 hrs
Method in brief: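 Kinase reaction with 0.16 µM STK substrate 1-biotin, 0.8 mmol DTT, 4 mmol MgCl2, 4 µM ATP and compound, started by adding 1 ng/µl CaMKKβ-prephosphorylated AMPK (α1β1γ1). Ran 1 h at 37 °C, then Eu3+-cryptate STK antibody plus 57.5 nmol/L XL-665 for 1 h at room temperature. Activity read as the 665/620 ratio ×10000. Curves averaged from three independent experiments.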

[9] = system: Aorta; test: Vasodilating activity in Sprague-Dawley rat aortic rings assessed as reduction in phenylephrine-induced contractions; type: functional, tissue-based
Method in brief: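 Thoracic aorta from male SD rats (250-280 g) anesthetized with chloral hydrate, cut into 4 mm rings. Rings held in Krebs-Henseleit at 37 °C gassed with 95% O2/5% CO2, under 2 g resting tension, equilibrated 60 min, and precontracted with 10^-7 M phenylephrine. Cumulative concentrations of 3×10^-9 to 10^-6 M (final) applied. Percent relaxation of the initial contraction taken at 1 µM, and EC50 derived.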

[10] = system: Rattus norvegicus; test: In vivo stimulation of sGC in Sprague-Dawley rat model of hypoxia-induced pulmonary artery hypertension assessed as […] in PKG1 expression in lungs at 10 mg/kg, po administered daily for 2 weeks by Western blot analysis; type: functional, organism-based; method in brief: as §1
[11] = Half life in human liver microsomes at 1.5 uM preincubated for 5 mins followed by NADPH addition and measured up to 45 mins by LC-MS/MS analysis; type: ADME, Microsome; conditions: time <=50 min
Method in brief: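 Liver microsomes (0.75 mg/mL), human or SD rat, in 0.1 M potassium phosphate pH 7.4 with 3.0 mM MgCl2 and 1.5 µM compound, run in duplicate. After 5 min preincubation at 37 °C, reaction started with 3 mM NADPH. Quenched at 0, 5, 15, 30 and 45 min with ice-cold acetonitrile containing internal standard. Ketanserin served as positive control and a no-NADPH buffer incubation as negative control. LC-MS/MS read-out.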

[12] = system: Rattus norvegicus; test: Inhibition of vascular remodeling activity in Sprague-Dawley rat model of hypoxia-induced pulmonary artery hypertension assessed as decrease in ratio of RV/tibial length at 10 mg/kg, po administered daily for 2 weeks; type: functional, organism-based
[13] = system: Pulmonary Artery Smooth Muscle Cells; test: Stimulation of sGC in HPASMC assessed as increase in intracellular cGMP level at 100 uM measured after 1 hr in presence of PDE5 inhibitor IBMX and sGC inhibitor ODQ by cGMP-d2/europium cryptate reagent based HTRF assay; type: tissue-based; conditions: Homo sapiens
Method in brief: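 HPASMCs were suspended at 100,000 cells/mL in PBS with 0.2% BSA, with or without 10 µM ODQ. Compounds were added as a 6-point, 10-fold dilution series; the top 2× stock was 200 µM. Incubation was 1 h at room temperature, in triplicate. cGMP-d2 in lysis buffer and europium cryptate were then added for 1 h before HTRF reading. Three independent experiments.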

[14] = Antiproliferative activity against HPASMC measured after 48 hrs under hypoxic condition by CCK8 assay; type: functional, tissue-based; conditions: Homo sapiens, Pulmonary Artery Smooth Muscle Cells
Method in brief: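 HPASMCs were grown in high-glucose D-MEM with 20% FBS, and HLF1 in D-MEM/F-12 (1:1) with 10% FBS. Cells were seeded for exponential growth, then exposed to a range of compound concentrations for 48 h at 37 °C under hypoxia (1% O2, 5% CO2, 94% N2). CCK-8 was added for 4 h and absorbance read at 490 nm. IC50 came from dose-response curves averaged over three independent experiments.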

solubility [1]: 0.028 µg/mL (≈ 0.064 µM)
inhibition [7]: Dose-dependent effect
inhibition [8]: Dose-dependent effect
EC50 [9]: 0.29 µM
half-life at 1.5 µM [11]: 2.08 h
Structure (SMILES): Cc1ccccc1COc1nc2c(cc1-c1nc(N)cc(N)n1)c(C)nn2-c1ccccc1
inhibition [2]: Active
inhibition [3]: Active
inhibition [4]: Active
IC50 [5]: 38.5 µM
Activity [6]: Dose-dependent effect
Activity [10]: Active
inhibition [12]: Active
Activity [13]: inactive
IC50 [14]: 20.8 µM
